In ChEMBL document CHEMBL3232848, “Design and synthesis of high affinity inhibitors of Plasmodium falciparum and Plasmodium vivax N-myristoyltransferases directed by ligand efficiency dependent lipophilicity (LELP)” (J Med Chem, 2014):

What was measured:
Plasmodium falciparum [1] = experiment: Antimicrobial activity against late stage trophozoite form of Plasmodium falciparum 3D7 infected in RBCs after 48 hrs by SYBR green viability assay; assay type: functional, organism-based; conditions: 3D7, 96 h, in the assay text read “after 96 hrs” for “after 48 hrs”
How it was run: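 Synchronous 3D7 late trophozoites (33–36 h) were used at 0.1–0.2% parasitemia and 2% hematocrit in washed, buffy-coat-free RBCs, in RPMI 1640 with Albumax, gentamycin and L-glutamine. Seven dilutions from 10.0 to 0.014 μM were run in duplicate at 37 °C under 5% CO2, 5% O2, 90% N2. Drug was replaced at 48 h and incubation continued to 96 h. Read-out was SYBR Green I in saponin/Triton lysis buffer, then fluorescence converted to % growth.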

[2] = molecular target: T1, Glycylpeptide N-tetradecanoyltransferase (Plasmodium falciparum (isolate 3D7), UniProt Q8ILW6); experiment: Inhibition of Plasmodium falciparum N-myristoyltransferase by CPM fluorescence assay
T1 sequence (Q8ILW6 whole entry): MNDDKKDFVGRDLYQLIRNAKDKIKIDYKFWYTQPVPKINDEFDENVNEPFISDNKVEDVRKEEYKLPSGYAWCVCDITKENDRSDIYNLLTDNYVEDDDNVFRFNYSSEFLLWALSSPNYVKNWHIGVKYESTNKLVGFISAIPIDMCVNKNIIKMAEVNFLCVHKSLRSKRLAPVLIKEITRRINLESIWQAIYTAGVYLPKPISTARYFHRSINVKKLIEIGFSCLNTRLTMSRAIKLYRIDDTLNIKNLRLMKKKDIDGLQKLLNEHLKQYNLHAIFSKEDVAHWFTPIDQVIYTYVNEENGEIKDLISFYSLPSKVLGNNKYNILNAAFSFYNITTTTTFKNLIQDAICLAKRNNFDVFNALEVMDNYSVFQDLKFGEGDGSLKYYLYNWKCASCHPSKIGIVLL
How it was run: (§1)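 IC50 values (mean of two or more determinations) were converted to Ki by Cheng–Prusoff using substrate concentration and Km. For PfNMT, Km was 3.64 μM and substrate was 4.00 μM. The human enzyme values refer to HsNMT1.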

[3] = Inhibition of human N-myristoyltransferase using H-Gly-Ser-Asn-Lys-Ser-Lys-Pro-Lys-NH2 as substrate by CPM fluorescence assay; how it was run: as §1
[4] = Selectivity ratio of Ki for human N-myristoyltransferase to Ki for Plasmodium vivax N-myristoyltransferase
[5] = Selectivity ratio of Ki for human N-myristoyltransferase to Ki for Plasmodium falciparum N-myristoyltransferase
[6] = Inhibition of Plasmodium vivax N-myristoyltransferase by CPM fluorescence assay; how it was run: as §1
Plasmodium falciparum [7] = experiment: Antimicrobial activity against blood-stage Plasmodium falciparum K1 assessed as inhibition of [3H]hypoxanthine incorporation after 48 hrs by liquid scintillation counting; assay type: functional, organism-based
How it was run: (§2)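 Modified Desjardins method. Drug was serially diluted 2-fold, and infected blood was added at 0.3% parasitemia and 2.5% hematocrit. Uninfected blood and drug-free wells served as controls. Plates were held at 37 °C under 93% N2, 4% CO2, 3% O2. After 48 h, [3H]hypoxanthine (0.5 μCi/well) was added for a further 24 h, then cells were harvested and scintillation counted. Counts were taken as % of untreated controls, with IC50 by logit regression.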

[8] = Selectivity ratio of LD50 for human HepG2 cells to EC50 for blood-stage Plasmodium falciparum 3D7; assay type: ADME, cell-based; conditions: read-out: Ratio LD50/EC50
Plasmodium falciparum [9] = experiment: Antimicrobial activity against blood-stage Plasmodium falciparum NF54 assessed as inhibition of [3H]hypoxanthine incorporation after 48 hrs by liquid scintillation counting; assay type: functional, organism-based; how it was run: as §2
[10] = Aqueous solubility of the compound; assay type: physicochemical
[11] = Cytotoxicity against human HepG2 cells after 72 hrs by MTS assay; assay type: cell-based; conditions: read-out: LD50
How it was run: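 HepG2 cells grown in DMEM with 10% FBS and penicillin/streptomycin, 37 °C, 5% CO2, seeded at 5000 cells/well. Seven-point dilution series in medium from a 50 mM DMSO stock; DMSO/medium and puromycin control wells. Incubated 72 h, then MTS/PMS added for 4 h and read at 490 nm. LD50 by nonlinear regression, mean of six determinations.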

[12] = Selectivity ratio of LD50 for human HepG2 cells to EC50 for blood-stage Plasmodium falciparum NF54; assay type: ADME, cell-based; conditions: read-out: Ratio LD50/EC50
Plasmodium falciparum [13] = experiment: Antimicrobial activity against blood-stage Plasmodium falciparum Dd2 assessed as inhibition of [3H]hypoxanthine incorporation after 48 hrs by liquid scintillation counting; assay type: functional; how it was run: as §2
Plasmodium falciparum [14] = experiment: Antimicrobial activity against blood-stage Plasmodium falciparum 3D7 assessed as inhibition of [3H]hypoxanthine incorporation after 48 hrs by liquid scintillation counting; assay type: functional, organism-based
Plasmodium falciparum [15] = experiment: Ratio of EC50 for blood-stage Plasmodium falciparum Dd2 to EC50 for blood-stage Plasmodium falciparum NF54; assay type: functional
[16] = Selectivity ratio of LD50 for human HepG2 cells to EC50 for blood-stage Plasmodium falciparum Dd2; assay type: ADME, cell-based; conditions: read-out: Ratio LD50/EC50
[17] = Selectivity ratio of LD50 for human HepG2 cells to EC50 for blood-stage Plasmodium falciparum K1; assay type: ADME, cell-based; conditions: read-out: Ratio LD50/EC50
Plasmodium berghei = experiment: Antimicrobial activity against Plasmodium berghei sporozoites infected in 12 hrs compound pretreated human HepG2 cells assessed as reduction in viability of exoerythrocytic forms measured after 48 hrs of incubation by luciferase bioluminescence assay; assay type: functional, organism-based
How it was run: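 HepG2-A16-CD81EGFP cells expressing GFP-CD81 were grown in DMEM with 10% FCS, glutamine and penicillin/streptomycin at 37 °C, 5% CO2. They were seeded at 3000 cells/well 24 h before infection. Cells were pretreated 12 h with a 12-point dilution series, then infected with luciferase-expressing P. berghei sporozoites (1000/well). Exoerythrocytic form viability was read by bioluminescence after 48 h. EC50 came from a four-parameter variable-slope fit, mean of two determinations.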

SMILES	Ki [2]	Ki [3]	EC50 (Plasmodium falciparum [1])	Ki [6]	further results
O=C(OCCc1ccccc1)c1sc2ccccc2c1OC1CCNCC1	677 nM	10400 nM	5600 nM	72 nM	
c1ccc(CCc2noc(-c3sc4ccccc4c3OC3CCNCC3)n2)cc1	247 nM	1540 nM	3790 nM	57 nM	
O=C(OCCCc1ccccc1)c1sc2ccccc2c1OC1CCNCC1	3970 nM	1160 nM		66 nM	
O=C(NCCc1ccccc1)c1sc2ccccc2c1OC1CCNCC1	> 10000 nM	> 100000 nM		3780 nM	
c1ccc(C(c2ccccc2)c2nnc(-c3sc4ccccc4c3OC3CCNCC3)o2)cc1	465 nM	1920 nM		142 nM	
O=C(NCCOc1ccccc1)c1sc2ccccc2c1OC1CCNCC1	> 10000 nM	> 100000 nM		2210 nM	
Cc1nn(C)c(C)c1Cc1nnc(-c2sc3ccccc3c2OC2CCNCC2)o1	8 nM	60 nM	302 nM	2 nM	EC50 (Plasmodium falciparum [7]): 339 nM; selectivity ratio [8]: ≤ 40; IC50 [2]: 17 nM; EC50 (Plasmodium falciparum [9]): 232 nM; solubility [10]: > 8 mM; CC50 at 72 h [11]: 12300 nM; selectivity ratio [12]: ≤ 40; EC50 (Plasmodium falciparum [13]): 916 nM; EC50 (Plasmodium falciparum [14]): 302 nM; Ratio Ki [4]: 30; Ratio Ki [5]: 8; Ratio EC50 (Plasmodium falciparum [15]): <4; selectivity ratio [16]: 14; selectivity ratio [17]: ≤ 40; EC50 (Plasmodium berghei): 372 nM
O=C(NCCCc1ccccc1)c1sc2ccccc2c1OC1CCNCC1	> 10000 nM	> 100000 nM		2530 nM	
c1ccc(Cc2n[nH]c(-c3sc4ccccc4c3OC3CCNCC3)n2)cc1	270 nM	893 nM		71 nM	
O=C1C(O)=C([C@H]2CC[C@H](c3ccc(Cl)cc3)CC2)C(=O)c2ccccc21 [ATOVAQUONE]					CC50 at 72 h [11]: > 10000 nM; EC50 (Plasmodium berghei): 0.5 nM
CCN(CC)CCCC(C)Nc1ccnc2cc(Cl)ccc12 (configuration not stated) [CHLOROQUINE]					EC50 (Plasmodium falciparum [7]): 255 nM; EC50 (Plasmodium falciparum [9]): 13 nM; EC50 (Plasmodium falciparum [13]): 328 nM; EC50 (Plasmodium falciparum [14]): 6 nM; EC50 (Plasmodium berghei): > 10000 nM
O=C(OCCOc1ccccc1)c1sc2ccccc2c1OC1CCNCC1	1130 nM	1870 nM		123 nM	
CC(c1ccccc1)c1nnc(-c2sc3ccccc3c2OC2CCNCC2)o1 (racemic)	334 nM	2070 nM		77 nM	
FC(F)(c1ccccc1)c1nnc(-c2sc3ccccc3c2OC2CCNCC2)o1	391 nM	2770 nM		182 nM	

The remaining compounds from weak to strong by Ki [2], led by results:

Ki [2]	Ki [3]	SMILES	EC50 (Plasmodium falciparum [1])	Ki [6]	further results
226 nM	2250 nM	Cc1n[nH]c(C)c1CCc1nnc(-c2sc3ccccc3c2OC2CCNCC2)o1			
212 nM	3950 nM	COC(c1ccccc1)c1nnc(-c2sc3ccccc3c2OC2CCNCC2)o1 (racemic)		81 nM	
186 nM	709 nM	Cc1noc(C)c1CCc1nnc(-c2sc3ccccc3c2OC2CCNCC2)o1		47 nM	
163 nM	871 nM	Clc1cccc(Cc2noc(-c3sc4ccccc4c3OC3CCNCC3)n2)c1	1210 nM	58 nM	
152 nM	1550 nM	CC(C)(c1ccccc1)c1nnc(-c2sc3ccccc3c2OC2CCNCC2)o1		32 nM	
125 nM	2450 nM	OC(c1ccccc1)c1nnc(-c2sc3ccccc3c2OC2CCNCC2)o1 (racemic)	7340 nM	35 nM	
124 nM	824 nM	Cc1nn(C)c(C)c1CCc1nnc(-c2sc3ccccc3c2OC2CCNCC2)o1		32 nM	
120 nM	1190 nM	c1ccc(Cc2nc(-c3sc4ccccc4c3OC3CCNCC3)no2)cc1		13 nM	
120 nM	2200 nM	COc1cccc(CCOC(=O)c2sc3ccccc3c2OC2CCNCC2)c1	4200 nM	59 nM	
113 nM	1050 nM	Cc1noc(C)c1Cc1nnc(-c2sc3ccccc3c2OC2CCNCC2)o1	5020 nM	38 nM	Ratio Ki [5]: 8
98 nM	976 nM	c1ccc(C2(c3nnc(-c4sc5ccccc5c4OC4CCNCC4)o3)CC2)cc1		34 nM	
77 nM	1370 nM	c1ccc(Cc2nnc(-c3sc4ccccc4c3OC3CCNCC3)o2)cc1	9500 nM	39 nM	
71 nM	788 nM	c1ccc(Cc2noc(-c3sc4ccccc4c3OC3CCNCC3)n2)cc1	2300 nM	16 nM	
55 nM	1540 nM	Cc1n[nH]c(C)c1Cc1nnc(-c2sc3ccccc3c2OC2CCNCC2)o1	2010 nM	75 nM	Ratio Ki [5]: 30
51 nM	192 nM	COc1cccc(Cc2noc(-c3sc4ccccc4c3OC3CCNCC3)n2)c1	1450 nM	8 nM	
50 nM	100 nM	COc1cccc(Cc2nc(-c3sc4ccccc4c3OC3CCNCC3)no2)c1	3260 nM	6 nM	
33 nM	428 nM	COc1cccc(Cc2nnc(-c3sc4ccccc4c3OC3CCNCC3)o2)c1	5500 nM	18 nM	Ratio Ki [4]: 24; Ratio Ki [5]: 13
26 nM	31 nM	COc1cc(CCOC(=O)c2sc3ccccc3c2OC2CCNCC2)cc(OC)c1	1410 nM	9 nM	
15 nM	207 nM	COc1cc(Cc2noc(-c3sc4ccccc4c3OC3CCNCC3)n2)cc(OC)c1	2490 nM	5 nM	
15 nM	50 nM	COc1cc(Cc2nc(-c3sc4ccccc4c3OC3CCNCC3)no2)cc(OC)c1	3500 nM	8 nM	
